Assay results of several laboratories.
Lines come from different studies, so protocols differ.
Target: Serine/threonine-protein kinase PRP4 homolog (PRPF4B, Homo sapiens, UniProt Q13523)

Nc1ncc2c(n1)-c1c([nH]c3ccc(C#CC4CC4)cc13)CCCC2 — remaining binding (binding, competition with immobilised ligand; 1 µM): 80%
O=C(NCC1CCOCC1)c1n[nH]cc1NC(=O)c1c(F)cccc1F — remaining binding (binding, competition with immobilised ligand; 1 µM): 100%
CC(=O)N1CCC(c2ccc(C(=O)NC(=N)N)cc2C(F)(F)F)CC1 — remaining binding (cell-free assay, competition with immobilised ligand; 1 µM): 78%
N[C@H]1CCN(c2nccc(-c3cnn4ncccc34)n2)C1 — remaining binding (binding; 1 µM): 82%
C[C@@H](c1ccc(-n2cnc3c(N)ncnc32)cc1)N1CCc2nn(C)c(Cc3ccccc3)c2C1=O — remaining binding (binding, competition with immobilised ligand; 0.1 µM): 100%
C[C@@H]1CCN(c2nccc(-c3cnn4ncccc34)n2)C1 — remaining binding (binding; 1 µM): 64%
Cc1cnc(Nc2ccc(C(=O)N3CCC(N4CCCC4)CC3)cc2)nc1-c1cc2ccccc2s1 — remaining binding (binding, competition with immobilised ligand; 1 µM): 5.2%
O=C(NCCCC1CCCCC1)c1ccc(CNC(=O)c2cnn(-c3ccccc3)c2C(F)(F)F)cc1 — remaining binding (cell-free assay, competition with immobilised ligand; 0.1 µM): 100%
CN(C)c1nccc(-c2cnn3ncccc23)n1 — remaining binding (binding; 1 µM): 86%
C[C@@H]1CN(c2cc(-c3n[nH]c4ccc(OC5(C)CC5)cc34)ncn2)C[C@H](C)O1 — remaining binding (cell-free assay, competition with immobilised ligand; 0.1 µM): 83%
CN(C)c1ncc(F)c(-c2cnn3ncccc23)n1 — remaining binding (binding; 1 µM): 100%
Cc1nccc(COC(=O)N2C[C@@H]3[C@@H](CNC(=O)c4ccc5[nH]nnc5c4)[C@@H]3C2)n1 — remaining binding (cell-free assay, competition with immobilised ligand; 1 µM): 95%
O=C(c1ccc(Nc2ncc(Cl)c(-c3ccc(Cl)s3)n2)cc1)N1CCC(N2CCCC2)CC1 — remaining binding (binding, competition with immobilised ligand; 1 µM): 19%
COc1cnc(Nc2cccc(S(N)(=O)=O)c2)nc1N1CCN(c2ccccc2)C(=O)C1 — remaining binding (binding, competition with immobilised ligand; 1 µM): 100%
COc1ncc2cc3ccccc3nc2c1C#N — remaining binding (cell-free assay, competition with immobilised ligand; 5 µM): 100%
CNC(=O)[C@@H]1CC[C@@H](n2c(-c3ccc4cnccc4c3)nc3ccc(C(=O)NCc4cccc(C(N)=O)c4)cc32)C1 — remaining binding (binding, competition with immobilised ligand; 1 µM): 100%
COc1ccnn2ncc(-c3ccnc(N(C)C)n3)c12 — remaining binding (binding; 1 µM): 69%
Cc1c(NC(=O)c2cc(C(N)=O)nc3cc(F)ccc23)c(C(F)(F)F)nn1Cc1ccc(C(C)(C)C)cc1 — remaining binding (cell-free assay, competition with immobilised ligand; 1 µM): 73%
Cc1cnn2ncc(-c3ccnc(N(C)C)n3)c2c1 — remaining binding (binding; 1 µM): 94%
O=C(NCc1ncc(C(F)(F)F)cc1Cl)c1ccc2c(c1)C1(CCS(=O)(=O)CC1)[C@@H](C1CC1)N2S(=O)(=O)c1ccc(F)cc1 — remaining binding (cell-free assay, competition with immobilised ligand; 1 µM): 84%
F[C@@H]1CCN(c2nccc(-c3cnn4ncccc34)n2)C1 — remaining binding (binding; 1 µM): 100%
O=C(NCCCN1CCOCC1)c1ccc(Nc2nccc(-c3cc4ccccc4s3)n2)cc1 — remaining binding (binding, competition with immobilised ligand; 1 µM): 6.8%
